Assay [1] concerns Influenza A virus. Nature of the assay: Antiviral activity against Influenza A virus A/Hong Kong/8/68(H3N2) infected in dog MDCK cells after 3 days by CPE assay. Format: functional, organism-based. Conditions: 72 h. In short, it runs like this: (§1)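 Cytopathic effect (CPE) assay measuring inhibition of virus replication in MDCK cells. Strains were A/WSN/33 (H1N1, M2-resistant) and A/Hong Kong/8/68 (H3N2, M2-sensitive). Ribavirin served as the positive control. Values reported as IC50.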

The subject of assay [2] is Influenza A virus. Nature of the assay: Antiviral activity against Influenza A virus (A/WSN/1933(H1N1)) infected in dog MDCK cells after 3 days by CPE assay. Type of assay: functional, organism-based. The following applies: 72 h. Put shortly:
as §1

The subject of assay [3] is K562. The assay is described as follows: Cytotoxicity against human K562 cells by MTT assay. Type of assay: functional, cell-based. In short, it runs like this: (§2)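 MTT assay on the human tumour lines U937 (leukemic monocyte lymphoma), K562 (erythroid leukemia), BGC-823 (gastric carcinoma), MOLT-4 (acute lymphoblastic leukemia), MCF-7 (breast adenocarcinoma) and A549 (lung carcinoma). Taxol served as the positive control. Values reported as IC50.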

Assay [4] concerns BGC-823. Nature of the assay: Cytotoxicity against human BGC823 cells by MTT assay. Type of assay: functional, cell-based. Put shortly: as §2
Assay [5] relates to MOLT-4. Nature of the assay: Cytotoxicity against human MOLT4 cells by MTT assay. Type of assay: functional, cell-based. Put shortly: as §2
(In general: Formazan colour is commonly taken as a measure of viable cells.)

The test system of assay [6] is U-937. The assay is described as follows: Cytotoxicity against human U937 cells by MTT assay. Type of assay: functional, cell-based. In short, it runs like this: as §2

In general, IC50 refers to the concentration that gives 50% inhibition. Read a low IC50 as greater potency in that assay.

With `NC(=O)c1ncn([C@@H]2O[C@H](CO)[C@@H](O)[C@H]2O)n1` [RIBAVIRIN], the IC50 in assay [1] came to 0.41 µM; in assay [2], 20.2 µM.
Consider `CC(=O)O[C@H]1C(=O)[C@@]2(C)[C@H]([C@H](OC(=O)c3ccccc3)[C@]3(O)C[C@H](OC(=O)[C@H](O)[C@@H](NC(=O)c4ccccc4)c4ccccc4)C(C)=C1C3(C)C)[C@]1(OC(C)=O)CO[C@@H]1C[C@@H]2O` [PACLITAXEL], for which the IC50 in assay [3] is 4.9 nM; in assay [4] it was 3.5 nM; in assay [5], 0.0018 µM; in assay [6] it was 0.0019 µM.
Regarding `CC[C@@H](C)[C@H]1NC(=O)[C@@H](C)NC(=O)c2ccccc2NC(=O)[C@@H]([C@@H](O)c2ccccc2)N(C)C1=O`, the IC50 was 8.1 µM in assay [1], 15 µM in assay [2], 6.2 µM in assay [5] and 6.4 µM in assay [6].

The values are drawn from ChEMBL document CHEMBL2384926, “Asperterrestide A, a cytotoxic cyclic tetrapeptide from the marine-derived fungus Aspergillus terreus SCSGAF0162” (J Nat Prod, 2013).
